The test system of assay [1] is Escherichia coli. In words: Potentiation of levofloxacin-induced antibacterial activity Escherichia coli transformed with plasmid carrying MG1655 deltaBC/pABM assessed as levofloxacin MIC by p-iodonitrotetrazolium chloride colorimetric assay. The format is functional. The gist of the method: (§1)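 Checkerboard microdilution in Mueller-Hinton broth: two-fold dilutions of antibiotic crossed with dilutions of test compound above, at and below their MICs. Growth was read by INT colorimetric assay, with MIC as the lowest concentration showing no visible growth. FICs and FIC index were derived from these MICs. ΔBC/pABM and ΔBC/pXYM strains were grown with 100 μg/mL ampicillin and 1 mM IPTG.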

Assay [2] deals with Escherichia coli. In words: Potentiation of erythromycin-induced antibacterial activity Escherichia coli transformed with plasmid carrying MG1655 deltaBC/pXYM by p-iodonitrotetrazolium chloride colorimetric assay. Type of assay: functional.
For assay [3], the system named is Escherichia coli. The experiment in a line: Potentiation of piperacillin-induced antibacterial activity Escherichia coli AG102 overexpressing AcrAB-TolC by p-iodonitrotetrazolium chloride colorimetric assay. The format is functional.
For assay [4], the system named is Escherichia coli. In words: Potentiation of piperacillin-induced antibacterial activity Escherichia coli AG102 overexpressing AcrAB-TolC assessed as piperacillin MIC by p-iodonitrotetrazolium chloride colorimetric assay. Type of assay: functional. The gist of the method: as §1
Assay [5] relates to Escherichia coli. In words: (§2) Inhibition of AcrAB-TolC pump in Escherichia coli AG100 assessed as increase in intracellular H33342 fluorescence after 60 mins by efflux inhibition assay. Type of assay: cell-based. The gist of the method: (§3)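 AG100 (wild-type K-12) or AG100A (ΔacrAB) cells were grown in Luria broth at 37 °C and 200 rpm to OD600 1.0, PBS-washed and diluted to OD600 0.3. Cells took up 2.5 μM Hoechst 33342 with 22 mM glucose at 37 °C for about 30 min, then compound (0.06–64 μg/mL) or PAβN (15.6 μg/mL) was added. Fluorescence (Ex 350/Em 460 nm) was followed for 60 min and corrected for background. The last four time points were compared to dye-only control by ANOVA with Dunnett's test, run in duplicate.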

Assay [6] is described as follows: as §2. Conditions: AG100, 1 h. Type of assay: cell-based. A digest of the protocol: as §3
In assay [7] the test system is Escherichia coli. In words: Potentiation of piperacillin-induced antibacterial activity Escherichia coli transformed with plasmid carrying MG1655 deltaBC/pABM assessed as piperacillin MIC by p-iodonitrotetrazolium chloride colorimetric assay. Type of assay: functional, organism-based. The gist of the method: as §1
Assay [8] concerns Escherichia coli. The experiment in a line: Potentiation of levofloxacin-induced antibacterial activity Escherichia coli AG102 overexpressing AcrAB-TolC MIC by p-iodonitrotetrazolium chloride colorimetric assay. The format is functional.
The test system of assay [9] is Escherichia coli. The experiment in a line: Effect on intracellular H33342 accumulation in Escherichia coli AG100A delta acrAB mutant at 1 ug/ml after 60 mins by accumulation assay. The format is functional. The gist of the method:
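Cells grown in Luria broth at 37 °C, 200 rpm to OD600 1.0, then washed twice in PBS and diluted in glucose-free PBS to OD600 0.3. H33342 was used at 2.5 μM with 22 mM glucose at 37 °C and allowed to accumulate for ~30 min. Compound was then added and fluorescence (Ex 350/Em 460 nm) followed for 60 min. Values are the mean RFU of the final 4 min, after media-plus-compound background was subtracted. Run in duplicate, n = 8.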

Assay [10] relates to Escherichia coli. In words: Effect on intracellular H33342 accumulation in Escherichia coli AG100A delta acrAB mutant at 0.25 ug/ml after 60 mins by accumulation assay. Type of assay: functional. The gist of the method:
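Cells grown in Luria broth at 37 °C, 200 rpm to OD600 1.0, washed twice in PBS and diluted in glucose-free PBS to OD600 0.3. Cells were given 2.5 μM H33342 with 22 mM glucose at 37 °C for ~30 min until stable, then compound added (0.06–64 μg/mL). Fluorescence (Ex 350/Em 460 nm) was read for 60 min, background subtracted, and the final 4 min averaged (n = 8).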

The subject of assay [11] is Escherichia coli. The experiment in a line: Potentiation of levofloxacin-induced antibacterial activity Escherichia coli transformed with plasmid carrying MG1655 deltaBC/pXYM MIC by p-iodonitrotetrazolium chloride colorimetric assay. Type of assay: functional.
Assay [12] has as its system Escherichia coli. In words: Potentiation of tetracycline-induced antibacterial activity Escherichia coli AG102 overexpressing AcrAB-TolC assessed as tetracycline MIC by p-iodonitrotetrazolium chloride colorimetric assay. Type of assay: functional. The gist of the method: as §1
Assay [13] has as its system Escherichia coli. The experiment in a line: Potentiation of ciprofloxacin-induced antibacterial activity Escherichia coli transformed with plasmid carrying MG1655 deltaBC/pXYM by p-iodonitrotetrazolium chloride colorimetric assay. Type of assay: functional.
Assay [14] relates to Escherichia coli K-12. The experiment in a line: Inhibition of AcrAB-TolC pump in Escherichia coli K-12 AG100 assessed as […] at 0.06 ug/ml after 60 mins by accumulation assay. A digest of the protocol: (§4)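 AG100 (wild-type K-12) or AG100A (ΔacrAB) grown in Luria broth at 37 °C and 200 rpm to OD600 1.0, PBS-washed, diluted to OD600 0.3. Cells given 2.5 μM H33342 with 22 mM glucose at 37 °C for ~30 min until stable, then compound (0.06–64 μg/mL) added. Fluorescence (Ex 350/Em 460) read for 60 min, background subtracted. Final 4 time points averaged; one-way ANOVA/Dunnett vs Hoechst-only; n = 8.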

Assay [15] has as its system Escherichia coli. In words: Potentiation of erythromycin-induced antibacterial activity Escherichia coli transformed with plasmid carrying MG1655 deltaBC/pXYM assessed as erythromycin MIC by p-iodonitrotetrazolium chloride colorimetric assay. Type of assay: functional. The gist of the method: as §1
For assay [16], the system named is Escherichia coli. The experiment in a line: Potentiation of tetracycline-induced antibacterial activity Escherichia coli AG102 overexpressing AcrAB-TolC by p-iodonitrotetrazolium chloride colorimetric assay. Type of assay: functional.
In assay [17] the test system is Escherichia coli. In words: Potentiation of piperacillin-induced antibacterial activity Escherichia coli transformed with plasmid carrying MG1655 deltaBC/pXYM by p-iodonitrotetrazolium chloride colorimetric assay. The format is functional.
The subject of assay [18] is Escherichia coli K-12. In words: Inhibition of AcrAB-TolC pump in Escherichia coli K-12 AG100 assessed as increase in intracellular H33342 fluorescence at 16 ug/ml after 60 mins by efflux inhibition assay. The format is cell-based. The gist of the method:
as §3

For assay [19], the system named is Escherichia coli K-12. The experiment in a line: Inhibition of AcrAB-TolC pump in Escherichia coli K-12 AG100 assessed as increase in intracellular H33342 fluorescence at 64 ug/ml after 60 mins by efflux inhibition assay. The format is cell-based. A digest of the protocol:
as §3

Assay [20] relates to Escherichia coli. The experiment in a line: Potentiation of chloramphenicol-induced antibacterial activity Escherichia coli transformed with plasmid carrying MG1655 deltaBC/pXYM assessed as chloramphenicol MIC by p-iodonitrotetrazolium chloride colorimetric assay. Type of assay: functional. A digest of the protocol:
as §1

Assay [21] concerns Escherichia coli K-12. The experiment in a line: Inhibition of AcrAB-TolC pump in Escherichia coli K-12 AG100 assessed as […] at 4 ug/ml after 60 mins by accumulation assay. The gist of the method:
as §4

The subject of assay [22] is Escherichia coli. The experiment in a line: Potentiation of chloramphenicol-induced antibacterial activity Escherichia coli AG102 overexpressing AcrAB-TolC assessed as chloramphenicol MIC by p-iodonitrotetrazolium chloride colorimetric assay. The format is functional. The gist of the method:
as §1

Assay [23] deals with Escherichia coli. The experiment in a line: Potentiation of tetracycline-induced antibacterial activity Escherichia coli transformed with plasmid carrying MG1655 deltaBC/pXYM by p-iodonitrotetrazolium chloride colorimetric assay. The format is functional.
The test system of assay [24] is Escherichia coli. In words: Potentiation of ciprofloxacin-induced antibacterial activity Escherichia coli transformed with plasmid carrying MG1655 deltaBC/pXYM assessed as ciprofloxacin MIC by p-iodonitrotetrazolium chloride colorimetric assay. The format is functional. The gist of the method: as §1

≈ marks a conversion by molar mass, not a printed value. Calls of active or inactive are those of the source. The rule behind the calls is not given here.

`O=C1NC(=O)C(Br)=C1Br`: the minimal inhibitory concentration (MIC) in assay [1] came out at 64 µg/mL; in assay [4], 32 µg/mL; in [12] it was 64 µg/mL; in [15], 32 µg/mL; in assay [20], 64 µg/mL; in [22], 64 µg/mL. For the same molecule, the MIC in assay [24] stood at 32 µg/mL. Also, the “fractional inhibitory concentration index (FICI)” value is recorded as 0.31 in [2]; 0.75 in assay [3]; 0.36 in assay [8]; 0.19 in assay [11]; 0.19 in assay [13]; 0.31 in assay [16]. Also, the entries for the “fractional inhibitory concentration index (FICI)” value in assay [17] and in assay [23] were 0.52 and 0.58, respectively. For the same molecule, the inhibition result in assay [5] was “Dose-dependent effect”. Besides, in assay [6], the IC50 amounted to 0.79 µg/mL (≈ 3.1 µM). In assay [7], the MIC entry was “inactive”. The RFU was 1070 in assay [9]; 1000 in assay [10]; 758 in assay [14]; -34 in [18]; -68 in assay [19]; 1130 in assay [21].
